According to ChEMBL document CHEMBL4699443, “Position of lipidation influences anticancer activity of Smac analogs” (Bioorg Med Chem Lett, 2019):
Blank lines part the entries; values can stand above or below the compound they belong to. Non-standard residues stand in square brackets, D forms with d. Residues, ends and D or L forms follow the SMILES beside them. *: point of attachment. Pro(cis-4-OPh) = O=C(O)[C@@H]1C[C@H](Oc2ccccc2)CN1; Bip = N[C@@H](Cc1ccc(-c2ccccc2)cc1)C(=O)O; Tle = CC(C)(C)[C@H](N)C(=O)O; X1 = CCCCCCCCCCCCCCCCCCSCCN*; NMeA = CN[C@@H](C)C(=O)O

Assays:
HepG2 = assay: Antiproliferative activity against human HepG2 cells assessed as growth inhibition after 48 hrs by PrestoBlue dye based fluorescence assay; format: functional, cell-based; conditions: HepG2, 48 h
T47D = assay: Antiproliferative activity against human T47D cells assessed as growth inhibition after 48 hrs by PrestoBlue dye based fluorescence assay; format: functional, cell-based
[1] = Antiproliferative activity against human M263 cells assessed as growth inhibition after 48 hrs by PrestoBlue dye based fluorescence assay; format: functional, cell-based; conditions: M263, 48 h
KOPN-8 [2] = assay: Induction of apoptosis in human KOPN8 cells assessed as early apoptotic cells at 10 uM after 72 hrs by AnnexinV/PI-staining based flow cytometry; format: functional
Outline: (§1)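 KOPN-8 cells treated with 1 or 10 μM compound, alone or as an equimolar two-compound mixture. Cultured for a time course, then stained with annexin V and propidium iodide. Read by flow cytometry; populations gated by annexin V/PI staining, including annexin V+/PI+ double positives.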

PC-3 = assay: Antiproliferative activity against human PC-3 cells assessed as growth inhibition after 48 hrs by PrestoBlue dye based fluorescence assay; format: functional, cell-based; conditions: PC-3, 48 h
[3] = Tmax in C57BL/6 mouse at 10 mg/kg, sc by LC-MS analysis; format: ADME, organism-based; conditions: in vivo
Outline: (§2)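 Mice individually weighed, then given a single SC dose of 10 mg/kg. Blood taken by retro-orbital bleeding at set time points. Plasma levels measured by triple-quadrupole LC/MS; plasma half-life derived from these levels.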

[4] = Antiproliferative activity against human M233 cells assessed as growth inhibition after 48 hrs by PrestoBlue dye based fluorescence assay; format: functional, cell-based; conditions: M233, 48 h
KOPN-8 [5] = assay: Induction of apoptosis in human KOPN8 cells assessed as early apoptotic cells at 10 uM after 48 hrs by AnnexinV/PI-staining based flow cytometry; format: functional; outline: as §1
MDA-MB-361 [6] = assay: Antiproliferative activity against human MDA-MB-361 cells assessed as growth inhibition after 48 hrs by PrestoBlue dye based fluorescence assay; format: functional, cell-based; conditions: MDA-MB-361, 48 h
KOPN-8 [7] = assay: Antiproliferative activity against human KOPN-8 cells assessed as growth inhibition after 48 hrs by PrestoBlue dye based fluorescence assay; format: functional, cell-based; conditions: KOPN-8, 48 h
BT-474 = assay: Antiproliferative activity against human BT-474 cells assessed as growth inhibition after 48 hrs by PrestoBlue dye based fluorescence assay; format: functional, cell-based; conditions: BT-474, 48 h
KOPN-8 [8] = assay: Induction of apoptosis in human KOPN8 cells assessed as increase in caspase 9 activity at 0.1 to 50 uM after 24 hrs by Caspase-glo reagent based microplate reader analysis relative to control; format: functional; conditions: dose microM 0.1-50
[9] = Antiproliferative activity against human UM-SCC-12 cells assessed as growth inhibition after 48 hrs by PrestoBlue dye based fluorescence assay; format: functional, cell-based; conditions: UM-SCC-12, 48 h
KOPN-8 [10] = assay: Induction of apoptosis in human KOPN8 cells assessed as necrotic cells at 10 uM after 72 hrs by AnnexinV/PI-staining based flow cytometry; format: functional; outline: as §1
KOPN-8 [11] = assay: Induction of apoptosis in human KOPN8 cells assessed as necrotic cells at 10 uM after 168 hrs by AnnexinV/PI-staining based flow cytometry; format: functional; outline: as §1
KOPN-8 [12] = assay: Induction of apoptosis in human KOPN8 cells assessed as necrotic cells at 10 uM after 24 hrs by AnnexinV/PI-staining based flow cytometry; format: functional; outline: as §1
[13] = Antiproliferative activity against human UM-SCC-178 cells assessed as growth inhibition after 48 hrs by PrestoBlue dye based fluorescence assay; format: functional, cell-based; conditions: UM-SCC-178, 48 h
HL-60 = assay: Antiproliferative activity against human HL60 cells assessed as growth inhibition after 48 hrs by PrestoBlue dye based fluorescence assay; format: functional, cell-based; conditions: HL-60, 48 h
KOPN-8 [14] = assay: Induction of apoptosis in human KOPN8 cells assessed as viable cells at 10 uM after 168 hrs by AnnexinV/PI-staining based flow cytometry; format: functional; conditions: read-out: Activity; outline: as §1
KOPN-8 [15] = assay: Induction of apoptosis in human KOPN8 cells assessed as viable cells at 10 uM after 48 hrs by AnnexinV/PI-staining based flow cytometry; format: functional; conditions: read-out: Activity; outline: as §1
[16] = Drug level in C57BL/6 mouse plasma at 10 mg/kg, sc after 30 mins by LC-MS analysis; format: ADME, organism-based; conditions: in vivo, 0.5 h; outline: as §2
KOPN-8 [17] = assay: Induction of apoptosis in human KOPN8 cells assessed as late apoptotic cells at 10 uM after 168 hrs by AnnexinV/PI-staining based flow cytometry; format: functional; outline: as §1
T84 = assay: Antiproliferative activity against human T84 cells assessed as growth inhibition after 48 hrs by PrestoBlue dye based fluorescence assay; format: functional, cell-based; conditions: T84, 48 h
MDA-MB-361 [18] = assay: Antitumor activity against sc dosed human MDA-MB-361 cells xenografted in BALB mouse administered up to 12 days by caliper analysis; format: functional, organism-based; conditions: dose mg/kg 10-20, time 12.0 day
Outline: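 Tumor-bearing mice, subcutaneous engraftment model; compound given SC at 10 or 20 mg/kg in 2% Cremophor EL, 2×5 injections (10 doses total). Read-out is tumor growth delay in days, taken at a tumor volume of 500 mm3.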

KOPN-8 [19] = assay: Induction of apoptosis in human KOPN8 cells assessed as necrotic cells at 10 uM after 48 hrs by AnnexinV/PI-staining based flow cytometry; format: functional; outline: as §1
KOPN-8 [20] = assay: Induction of apoptosis in human KOPN8 cells assessed as early apoptotic cells at 10 uM after 24 hrs by AnnexinV/PI-staining based flow cytometry; format: functional; outline: as §1
KOPN-8 [21] = assay: Induction of apoptosis in human KOPN8 cells assessed as viable cells at 10 uM after 24 hrs by AnnexinV/PI-staining based flow cytometry; format: functional; conditions: read-out: Activity; outline: as §1
THP-1 = assay: Antiproliferative activity against human THP1 cells assessed as growth inhibition after 48 hrs by PrestoBlue dye based fluorescence assay; format: functional, cell-based; conditions: THP-1, 48 h
[22] = Cmax in C57BL/6 mouse at 10 mg/kg, sc by LC-MS analysis; format: ADME, organism-based; set-up: route subcutaneous, dose 10 mg/kg; conditions: in vivo; outline: as §2
KOPN-8 [23] = assay: Induction of apoptosis in human KOPN8 cells assessed as late apoptotic cells at 10 uM after 24 hrs by AnnexinV/PI-staining based flow cytometry; format: functional; outline: as §1
KOPN-8 [24] = assay: Induction of apoptosis in human KOPN8 cells assessed as late apoptotic cells at 10 uM after 48 hrs by AnnexinV/PI-staining based flow cytometry; format: functional; outline: as §1
KOPN-8 [25] = assay: Induction of apoptosis in human KOPN8 cells assessed as late apoptotic cells at 10 uM after 72 hrs by AnnexinV/PI-staining based flow cytometry; format: functional; outline: as §1
KOPN-8 [26] = assay: Induction of apoptosis in human KOPN8 cells assessed as early apoptotic cells at 10 uM after 168 hrs by AnnexinV/PI-staining based flow cytometry; format: functional; outline: as §1
KOPN-8 [27] = assay: Induction of apoptosis in human KOPN8 cells assessed as viable cells at 10 uM after 72 hrs by AnnexinV/PI-staining based flow cytometry; format: functional; conditions: read-out: Activity; outline: as §1
[28] = Antiproliferative activity against human UM-SCC-5 cells assessed as growth inhibition after 48 hrs by PrestoBlue dye based fluorescence assay; format: functional, cell-based; conditions: UM-SCC-5, 48 h
HCC1954 = assay: Antiproliferative activity against human HCC1954 cells assessed as growth inhibition after 48 hrs by PrestoBlue dye based fluorescence assay; format: functional, cell-based; conditions: HCC1954, 48 h
VCaP = assay: Antiproliferative activity against human VCap cells assessed as growth inhibition after 48 hrs by PrestoBlue dye based fluorescence assay; format: functional, cell-based

EC50 (HepG2): 5.4 µM
EC50 (T47D): 9 µM
SMILES: CCCCCCCCCCCCCCCc1cccc(O[C@H]2C[C@@H](C(=O)NCC(c3ccccc3)c3ccccc3)N(C(=O)[C@@H](NC(=O)[C@H](C)NC)C(C)(C)C)C2)c1

EC50 (PC-3): 2.2 µM
Tmax [3]: 16 h
EC50 (MDA-MB-361 [6]): 1.7 µM
EC50 (BT-474): 0.32 µM
EC50 (HL-60): 2 µM
Cp [16]: 7.5633 µM
EC50 (THP-1): 8.7 µM
Cmax [22]: 15.1265 µM
SMILES: CCCCCCCCCCCCCCCCCCSCCNC(=O)[C@H](Cc1ccc(-c2ccccc2)cc1)NC(=O)[C@@H]1C[C@H](Oc2ccccc2)CN1C(=O)[C@@H](NC(=O)[C@H](C)NC)C(C)(C)C (H-[NMeA][Tle][Pro(cis-4-OPh)][Bip]-X1)
EC50 [1]: 2.9 µM
Activity (KOPN-8 [2]): 1.27%
EC50 [4]: 9.5 µM
Activity (KOPN-8 [5]): 0.94%
EC50 (KOPN-8 [7]): 1 µM
fold change (FC) (KOPN-8 [8]): 1.5
EC50 [9]: 1.1 µM
Activity (KOPN-8 [10]): 1.41%
Activity (KOPN-8 [11]): 0.63%
Activity (KOPN-8 [12]): 7.06%
EC50 [13]: 2.7 µM
viability at 10 µM (KOPN-8 [14]): 87.6%
viability at 10 µM (KOPN-8 [15]): 79.3%
Activity (KOPN-8 [17]): 9.97%
EC50 (T84): 2 µM
Activity (MDA-MB-361 [18]): Dose-dependent effect
Activity (KOPN-8 [19]): 1.97%
Activity (KOPN-8 [20]): 1.67%
viability at 10 µM (KOPN-8 [21]): 71%
Activity (KOPN-8 [23]): 20.3%
Activity (KOPN-8 [24]): 17.8%
Activity (KOPN-8 [25]): 22.4%
Activity (KOPN-8 [26]): 1.81%
viability at 10 µM (KOPN-8 [27]): 74.9%
EC50 [28]: 0.96 µM

EC50 (HCC1954): 17.5 µM
EC50 (VCaP): 8.9 µM
SMILES: CCCCCCCCCCCCCCCCS[C@H]1C[C@@H](C(=O)NCC(c2ccccc2)c2ccccc2)N(C(=O)[C@@H](NC(=O)[C@H](C)NC)C(C)(C)C)C1
